Reference: paper PMC3286645 (Carbohydrate Research, 2011)
Where two headings read alike, the source gives them in different places.

Key:
[1] = Thermogravimetric analysis; format: physicochemical; settings: TGA; for Temperature of solvent loss: 10 °C/min under nitrogen; for Number of water molecules: from weight loss; for Percent weight loss: solvent loss
How it was run: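 Instrument calibrated with indium and aluminum. 2.5 mg to 4.5 mg of each test compound in an alumina crucible, heated from 25 °C to 200 °C at 10 °C/min under nitrogen flowing at 2 mL/min; weight loss recorded against temperature.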

HaCaT cells = assay: MTS cell viability assay in HaCaT cells; format: cell-based, human
Jurkat cells [2] = assay: MTS cell viability assay in Jurkat cells; format: cell-based
[3] = cited from earlier work
[4] = Differential scanning calorimetry; format: physicochemical; settings: DSC; for Mp (transition from solid crystalline phase to liquid crystalline phase): first phase transition; for Cp (clearing point): liquid crystalline phase to liquid melt phase
How it was run: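 Dry test compounds kept under vacuum against moisture uptake; 1.0 to 1.5 mg weighed into Tzero aluminum pans sealed with hermetic lids, empty sealed pan as reference. Instrument calibrated with indium for temperature and enthalpy. Scanned 20°C to 250°C at 2.5°C/min; phase transitions taken from the thermograms.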

Hs27 cells = assay: MTS cell viability assay in Hs27 cells; format: cell-based
Jurkat cells [5] = assay: Apoptosis assay; format: cell-based
[6] = Solubility of stock solutions in DMSO and in cell culture medium; format: physicochemical; settings: 100 mM stock solution in dimethyl sulfoxide
How it was run: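 Test compounds and the octylthioglucoside reference were each made up as 100 mM stocks in DMSO. Solubility was judged by eye. An aliquot of each stock was added to cell culture medium, vortexed for 5 sec, centrifuged at 1,400 rpm for 1 min, and checked for precipitate. Stocks that precipitated were diluted further before cytotoxicity testing.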

[7] = HaCaT cells, MTS assay, 20 h exposure
[8] = Jurkat cells, MTS assay, 20 h exposure
[9] = Hs27 cells, MTS assay, 20 h exposure

| Decomposition Temperature [1] [°C] | Temperature of solvent loss [1] [°C] | Number of water molecules [1] | Percent weight loss [1] [%] | Compound | toxicity (cell viability) in words (Jurkat cells [2]; [8]) | toxicity (cell viability) in words (Hs27 cells; [9]) | other results |
| --- | --- | --- | --- | --- | --- | --- | --- |
| 262.8 ± 4.34 | 81.74 ± 0.41 | 0.4 | 2.50±0.66 | CCCCCCO[C@@H]1OC[C@@H](O)[C@H](O)[C@H]1O [Compound 9a, Hexyl β-D-xylopyranoside] | – | – | – |
| 290.4 ± 10.5 | 86.35 ± 0.98 | 0.3 | 1.56±0.09 | CCCCCCCCCCCCO[C@@H]1OC[C@@H](O)[C@H](O)[C@H]1O [Compound 9d, Dodecyl β-D-xylopyranoside] | – | – | – |
| 294.8 ± 7.15 | 100.1 ± 2.93 | 0.5 | 1.87±1.08 | CCCCCCCCCCCCCCO[C@@H]1OC[C@@H](O)[C@H](O)[C@H]1O [Compound 9e, Tetradecyl β-D-xylopyranoside] | – | – | – |
| – | 103.4 ± 1.95 | 0.3 | 1.24±0.49 | CCCCCCCCCCCCCCCCO[C@@H]1OC[C@@H](O)[C@H](O)[C@H]1O [Compound 9f, Hexadecyl β-D-xylopyranoside] | – | – | – |
| – | – | – | – | CCCCCCCCS[C@@H]1O[C@H](CO)[C@@H](O)[C@H](O)[C@H]1O [OTG, octylthioglucoside, reference compound] | moderate toxicity | moderate toxicity | solubility in DMSO [6]: readily soluble |

| Compound | Decomposition Temperature [1] [°C] | Temperature of solvent loss [1] [°C] | Number of water molecules [1] | Percent weight loss [1] [%] | toxicity (cell viability) in words (Jurkat cells [2]; [8]) | toxicity (cell viability) in words (Hs27 cells; [9]) | other results |
| --- | --- | --- | --- | --- | --- | --- | --- |
| CCCCCCCCO[C@@H]1OC[C@@H](O)[C@H](O)[C@H]1O [Compound 9b, Octyl β-D-xylopyranoside] | 267.1 ± 9.15 | 85.32 ± 0.55 | 0.5 | 2.35±0.91 | moderate toxicity | moderate toxicity | toxicity (cell viability) in words (HaCaT cells; [7]): moderate toxicity; Cp (clearing point) ([3]; reported previously ref 23): 96.9 °C; Mp (transition from solid crystalline phase to liquid crystalline phase) ([3]; reported previously ref 23): 64.5 °C; Cp (clearing point) ([3]; reported previously ref 24): 103.3 °C; Mp (transition from solid crystalline phase to liquid crystalline phase) ([3]; reported previously ref 24): 67.5 °C; Mp (transition from solid crystalline phase to liquid crystalline phase) [4]: 72.5 °C; Cp (clearing point) [4]: 99.4 °C |
| CCCCCCCCCCO[C@@H]1OC[C@@H](O)[C@H](O)[C@H]1O [Compound 9c, Decyl β-D-xylopyranoside] | 277.2 ± 11.5 | 96.63 ± 0.44 | 0.5 | 2.69±0.07 | moderate toxicity | moderate toxicity | toxicity (cell viability) in words (HaCaT cells; [7]): moderate toxicity |
| O[C@@H]1[C@@H](O)[C@H](OCCC(F)(F)C(F)(F)C(F)(F)C(F)(F)C(F)(F)C(F)(F)F)OC[C@H]1O [Compound 9g, 3,3,4,4,5,5,6,6,7,7,8,8,8-Tridecafluorooctyl β-D-xylopyranoside] | – | 50.57 ± 1.64 | 0.9 | 2.64±0.83 | – | – | toxicity (cell viability) in words (HaCaT cells): moderate toxicity; toxicity (cell viability) in words (Jurkat cells [2]): moderate toxicity; Mp (transition from solid crystalline phase to liquid crystalline phase) [4]: 105.1 °C; Cp (clearing point) [4]: 147.0 °C; mode of cell death (Jurkat cells [5]): apoptosis and not necrosis; toxicity (cell viability) in words (Hs27 cells): moderate toxicity |
